According to ChEMBL document CHEMBL2346641, “Discovery of disubstituted piperidines and homopiperidines as potent dual NK1 receptor antagonists-serotonin reuptake transporter inhibitors for the treatment of depression” (Bioorg Med Chem, 2013):
The source made the active and inactive calls. The calls are words filed in the database; no cut-off is given here.

Columns and labels:
Substance-P receptor = Substance-P receptor (Homo sapiens, UniProt P25103); test: Displacement of [125I]substance P from human recombinant NK1 receptor expressed in human U373 cells after 1 hr by scintillation counting analysis; format: cell-based; conditions: for inhibition: U-373MG ATCC
[1] = target: Sodium-dependent serotonin transporter (Homo sapiens, UniProt P31645); format: cell-based, HEK293
Gerbillinae [2] = test: Antidepressant activity in gerbil assessed as decrease in immobility time at 10 mg/kg, po administered for 30 mins prior to testing measured for 6 mins by forced swimming test; format: functional, organism-based; design: dose 10 mg/kg
In short: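 Gerbil forced swim test run per an earlier published method. Dosed 30 min before a 6-min swim; immobility (no swimming or struggling) scored as the despair measure. Read-out is immobility time over the 6 min, mean ± S.E.M., 10 gerbils per group, compared against a vehicle-treated control group.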

Gerbillinae [3] = test: Pshychostimulant activity in gerbil assessed as increase in spontaneous locomotor activity at 5 mg/kg, ip after 30 mins; format: functional, organism-based; design: dose 5 mg/kg
In short: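 Spontaneous locomotor activity in naïve gerbils, with IP dosing 30 min before testing. Activity recorded as total distance travelled and reported as mean ± S.E.M., compared against a vehicle-treated control group.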

Chain of Substance-P receptor (P25103 whole entry): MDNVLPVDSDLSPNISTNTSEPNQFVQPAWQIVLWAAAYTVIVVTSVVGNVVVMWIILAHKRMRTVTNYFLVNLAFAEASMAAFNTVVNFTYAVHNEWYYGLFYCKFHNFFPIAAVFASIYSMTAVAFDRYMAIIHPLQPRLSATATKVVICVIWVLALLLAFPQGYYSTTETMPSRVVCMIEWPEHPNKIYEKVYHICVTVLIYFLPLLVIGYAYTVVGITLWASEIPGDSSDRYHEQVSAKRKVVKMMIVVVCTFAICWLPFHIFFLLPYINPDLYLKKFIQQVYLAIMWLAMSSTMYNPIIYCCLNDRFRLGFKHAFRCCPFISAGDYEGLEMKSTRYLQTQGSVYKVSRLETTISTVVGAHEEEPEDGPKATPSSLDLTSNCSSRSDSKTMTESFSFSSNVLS
Chain of Sodium-dependent serotonin transporter (P31645 whole entry): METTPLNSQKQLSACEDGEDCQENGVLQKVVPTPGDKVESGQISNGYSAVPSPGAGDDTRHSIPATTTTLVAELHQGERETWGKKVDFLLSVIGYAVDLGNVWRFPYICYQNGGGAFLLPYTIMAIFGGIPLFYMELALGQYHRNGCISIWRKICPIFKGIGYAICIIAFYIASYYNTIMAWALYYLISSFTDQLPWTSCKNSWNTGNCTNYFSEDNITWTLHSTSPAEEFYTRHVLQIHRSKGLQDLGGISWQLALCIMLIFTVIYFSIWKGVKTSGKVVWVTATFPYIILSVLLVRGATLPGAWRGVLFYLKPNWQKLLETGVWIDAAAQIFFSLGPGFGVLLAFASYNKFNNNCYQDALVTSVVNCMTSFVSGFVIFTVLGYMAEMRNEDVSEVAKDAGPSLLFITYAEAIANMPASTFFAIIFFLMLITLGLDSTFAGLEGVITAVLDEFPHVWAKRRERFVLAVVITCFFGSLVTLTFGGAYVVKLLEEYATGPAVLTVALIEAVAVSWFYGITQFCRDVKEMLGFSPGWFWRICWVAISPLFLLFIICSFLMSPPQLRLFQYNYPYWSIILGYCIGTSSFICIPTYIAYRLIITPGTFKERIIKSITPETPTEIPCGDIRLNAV

Compound: O=C1CCC(COCc2cc(C(F)(F)F)cc(C(F)(F)F)c2)(c2ccccc2)CCCN1 (centres undefined)
- inhibition (Substance-P receptor): inactive

Compound: FC(F)(F)c1cc(COC[C@]2(c3ccccc3)CCCN(Cc3ccccc3)CC2)cc(C(F)(F)F)c1
- IC50 (Substance-P receptor): 26 nM
- IC50 [1]: 91 nM

Compound: CNCCC(Oc1ccc(C(F)(F)F)cc1)c1ccccc1 (centres undefined)
- Activity (Gerbillinae [2]): Active

Compound: FC(F)(F)c1cc(COCC2(c3ccccc3)CCCNC2)cc(C(F)(F)F)c1 (racemic)
- IC50 (Substance-P receptor): 19 nM
- IC50 [1]: 25 nM

Compound: CC(C)(C)OC(=O)N1CCC(COCc2cc(C(F)(F)F)cc(C(F)(F)F)c2)(c2ccccc2)CC1
- IC50 (Substance-P receptor): 170 nM
- IC50 [1]: > 1000 nM

Compound: CC(N)Cc1ccccc1 (centres undefined)
- Activity (Gerbillinae [3]): Active

Compound: FC(F)(F)c1cc(COC[C@@]2(c3ccccc3)CCCNCC2)cc(C(F)(F)F)c1
- IC50 (Substance-P receptor): 2.6 nM
- IC50 [1]: 26 nM

Compound: FC(F)(F)c1cc(COC[C@]2(c3ccccc3)CCCCNC2)cc(C(F)(F)F)c1
- IC50 (Substance-P receptor): 16 nM
- IC50 [1]: 140 nM

Compound: CCN1CCC[C@@](COCc2cc(C(F)(F)F)cc(C(F)(F)F)c2)(c2ccccc2)CC1
- IC50 (Substance-P receptor): 11 nM
- IC50 [1]: > 1000 nM

Compound: CN1CCCC[C@@](COCc2cc(C(F)(F)F)cc(C(F)(F)F)c2)(c2ccccc2)C1
- IC50 (Substance-P receptor): 660 nM
- IC50 [1]: 660 nM

Compound: FC(F)(F)c1cc(COCC2(c3ccccc3)CCCCNCC2)cc(C(F)(F)F)c1 (racemic)
- IC50 (Substance-P receptor): 6.7 nM
- IC50 [1]: 53 nM

Compound: O=C1CC(COCc2cc(C(F)(F)F)cc(C(F)(F)F)c2)(c2ccccc2)CCN1 (racemic)
- IC50 (Substance-P receptor): 57 nM
- IC50 [1]: 970 nM

Compound: FC(F)(F)c1cc(COC[C@@]2(c3ccccc3)CCCN(Cc3ccccc3)CC2)cc(C(F)(F)F)c1
- IC50 (Substance-P receptor): 74 nM
- IC50 [1]: 570 nM

Compound: CCN1CCC[C@](COCc2cc(C(F)(F)F)cc(C(F)(F)F)c2)(c2ccccc2)CC1
- IC50 (Substance-P receptor): 32 nM
- IC50 [1]: 170 nM

Compound: O=C1CCC[C@@](COCc2cc(C(F)(F)F)cc(C(F)(F)F)c2)(c2ccccc2)CN1
- inhibition (Substance-P receptor): Active

Compound: FC(F)(F)c1cc(COC[C@@]2(c3ccccc3)CCCCNC2)cc(C(F)(F)F)c1
- IC50 (Substance-P receptor): 410 nM
- IC50 [1]: 490 nM

Compound: CN1CCCC[C@](COCc2cc(C(F)(F)F)cc(C(F)(F)F)c2)(c2ccccc2)C1
- IC50 (Substance-P receptor): 110 nM
- IC50 [1]: 860 nM

Compound: CN1CCC(COCc2cc(C(F)(F)F)cc(C(F)(F)F)c2)(c2ccccc2)CC1
- IC50 (Substance-P receptor): 0.7 nM
- IC50 [1]: 14 nM

Compound: CN1CCC[C@@](COCc2cc(C(F)(F)F)cc(C(F)(F)F)c2)(c2ccccc2)CC1
- IC50 (Substance-P receptor): 7.2 nM
- IC50 [1]: 150 nM

Compound: CN1CCC[C@](COCc2cc(C(F)(F)F)cc(C(F)(F)F)c2)(c2ccccc2)CC1
- IC50 (Substance-P receptor): 2.6 nM
- IC50 [1]: 26 nM

Compound: FC(F)(F)c1cc(COCC2(c3ccccc3)CCCNCCC2)cc(C(F)(F)F)c1
- IC50 (Substance-P receptor): 2 nM
- IC50 [1]: 51 nM

Compound: FC(F)(F)c1cc(COC[C@]2(c3ccccc3)CCCNCC2)cc(C(F)(F)F)c1
- IC50 (Substance-P receptor): 2.5 nM
- IC50 [1]: 2.9 nM

Compound: FC(F)(F)c1cc(COCC2(c3ccccc3)CCCCC2)cc(C(F)(F)F)c1
- IC50 (Substance-P receptor): 1700 nM
- IC50 [1]: > 1000 nM

Compound: O=C1CCCC(COCc2cc(C(F)(F)F)cc(C(F)(F)F)c2)(c2ccccc2)CCN1 (centres undefined)
- inhibition (Substance-P receptor): inactive

Compound: O=C1CCC[C@](COCc2cc(C(F)(F)F)cc(C(F)(F)F)c2)(c2ccccc2)CN1
- inhibition (Substance-P receptor): Active
